Assay results: ChEMBL document CHEMBL1134217, “Addressing the stability of C-capped dipeptide efflux pump inhibitors that potentiate the activity of levofloxacin in Pseudomonas aeruginosa” (Bioorg Med Chem Lett, 2001)
Values after ≈ are worked out from the molar mass of the structure shown. Peptide text beside a SMILES is read from it.

Tests used:
[1] = Stability in rat serum measured as % recovery at 10 min; format: ADME; settings: read-out: Recovery
Method in brief: (§1)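 Compounds were incubated in rat serum at 37 °C, with a parallel incubation in H₂O as control. At each time point, 70% trichloroacetic acid and CH₃CN were added dropwise. Unchanged compound was quantified by HPLC and reported as % recovery, averaged from two or more experiments.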

Pseudomonas aeruginosa [2] = test: Minimum inhibitory concentration required to inhibit growth of PAM 1032 strain of Pseudomonas aeruginosa that over expresses MexAB-Opr M efflux pump; format: functional
Method in brief: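 Intrinsic antibacterial activity was checked by measuring the MIC of the efflux pump inhibitor alone, without levofloxacin, against P. aeruginosa PAM 1032, which overexpresses MexAB-OprM.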

[3] = Stability in rat serum measured as % recovery at 3 min; format: ADME; settings: read-out: Recovery; method in brief: as §1
[4] = Stability in rat serum measured as % recovery at 5 min; format: ADME; settings: read-out: Recovery; method in brief: as §1
Pseudomonas aeruginosa [5] = test: Minimum concentration of compound required to reduce the MIC of levofloxacin 8-fold in PAM 1032 strain of Pseudomonas aeruginosa that over expresses MexAB-OprM efflux pump; format: functional
Method in brief: (§2)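 Levofloxacin MICs were measured on PAM 1032 (MexAB-OprM overexpressor) with and without efflux pump inhibitor. MPC₈ is the lowest inhibitor concentration that cuts the levofloxacin MIC 8-fold.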

[6] = Stability in rat serum measured as % recovery at 1 min; format: ADME; settings: read-out: Recovery; method in brief: as §1
Pseudomonas aeruginosa [7] = test: Compound was evaluated in PAM 1032 strain of Pseudomonas aeruginosa for its effect on levofloxacin ( 5 ug/mL) potentiation; format: functional
Method in brief: (§3)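 Levofloxacin MIC read against P. aeruginosa PAM 1032, a laboratory strain overexpressing the MexAB-OprM pump, with the efflux pump inhibitor held at fixed levels of […].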

Pseudomonas aeruginosa [8] = test: Compound was evaluated in PAM 1032 strain of Pseudomonas aeruginosa for its effect on levofloxacin ( 10 ug/mL) potentiation; format: functional; method in brief: as §3
Pseudomonas aeruginosa [9] = test: Compound was evaluated in PAM 1032 strain of Pseudomonas aeruginosa for its effect on levofloxacin (40 ug/mL) potentiation; format: functional; method in brief: as §3
Pseudomonas aeruginosa [10] = test: Compound was evaluated in PAM 1032 strain of Pseudomonas aeruginosa for its effect on levofloxacin (ug/mL) potentiation; format: functional; method in brief: as §3
Pseudomonas aeruginosa [11] = test: Compound was evaluated in PAM 1032 strain of Pseudomonas aeruginosa for its effect on levofloxacin (20 ug/mL) potentiation; format: functional; method in brief: as §3
[12] = Stability in rat serum measured as % recovery at 5 mins; format: ADME; settings: read-out: Recovery
Method in brief: (§4)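 Incubated at 37 °C in rat serum for the stated time, in parallel with a water control. Samples quenched dropwise with 70% trichloroacetic acid plus acetonitrile, then analysed by HPLC. Value is % recovery of unchanged compound, averaged over two or more experiments. Phe-Arg-β-naphthylamine (MC-207,110) served as positive control.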

[13] = Stability in rat serum measured as % recovery at 2 hr; format: ADME; settings: read-out: Recovery; method in brief: as §4
[14] = Stability in rat serum measured as % recovery at 3 mins; format: ADME; settings: read-out: Recovery; method in brief: as §4
[15] = Stability in rat serum measured as % recovery at 10 mins; format: ADME; settings: read-out: Recovery; method in brief: as §4
Pseudomonas aeruginosa [16] = test: Minimum concentration of compound required to reduce the MIC of levofloxacin 8-fold in PAM 1032 strain of Pseudomonas aeruginosa tha over expresses MexAB-Opr M efflux pump; format: functional; method in brief: as §2

## NCCC[C@H](NC(=O)[C@@H](N)Cc1ccccc1)C(=O)Nc1ccc2ccccc2c1
[1]
  remaining at 10 min: 36%
Pseudomonas aeruginosa [2]
  MIC: 512 µg/mL (≈ 1270 µM)
[3]
  remaining at 0.05 h: 80%
[4]
  remaining at 5 min: 64%
Pseudomonas aeruginosa [5]
  MPC: 5 µg/mL
[6]
  remaining at 1 min: 100%

## NCCC[C@H](NC(=O)[C@@H](N)CCc1ccccc1)C(=O)Nc1cnc2ccccc2c1
Pseudomonas aeruginosa [7]
  MIC: 1 µg/mL
Pseudomonas aeruginosa [8]
  MIC: 0.06 µg/mL
Pseudomonas aeruginosa [9]
  MIC: 0.03 µg/mL
Pseudomonas aeruginosa [10]
  MIC: 4 µg/mL
Pseudomonas aeruginosa [11]
  MIC: 0.03 µg/mL
Pseudomonas aeruginosa [5]
  MPC: 10 µg/mL

## CN(C(=O)[C@@H](N)Cc1ccccc1)[C@@H](CCCN)C(=O)Nc1ccc2ccccc2c1.O=C(O)C(F)(F)F.O=C(O)C(F)(F)F
[1]
  remaining at 10 min: 97%
Pseudomonas aeruginosa [2]
  MIC: 256 µg/mL
[3]
  remaining at 0.05 h: 99%
[4]
  remaining at 5 min: 100%
Pseudomonas aeruginosa [5]
  MPC: 5 µg/mL
[6]
  remaining at 1 min: 100%

## N=C(N)NCCC[C@H](NC(=O)[C@@H](N)Cc1ccccc1)C(=O)Nc1ccc2ccccc2c1 [PABETAN] (HELM PEPTIDE1{F.R.[c1ccc2cc(N[*:1])ccc2c1]}$$$$V2.0)
Pseudomonas aeruginosa [2]
  MIC: > 512 µg/mL
[12]
  remaining at 5 min: 55%
[13]
  remaining at 2 h: 0%
[14]
  remaining at 0.05 h: 73%
[15]
  remaining at 10 min: 25%
Pseudomonas aeruginosa [5]
  MPC: 10 µg/mL
[6]
  remaining at 1 min: 100%

## NCCC[C@@H](N)C(=O)N[C@H](CCc1ccccc1)C(=O)Nc1cnc2ccccc2c1
Pseudomonas aeruginosa [7]
  MIC: 4 µg/mL
Pseudomonas aeruginosa [8]
  MIC: 2 µg/mL
Pseudomonas aeruginosa [9]
  MIC: 0.125 µg/mL
Pseudomonas aeruginosa [10]
  MIC: 4 µg/mL
Pseudomonas aeruginosa [11]
  MIC: 0.125 µg/mL
Pseudomonas aeruginosa [5]
  MPC: 20 µg/mL

## NCCC[C@H](N)C(=O)N[C@@H](CCc1ccccc1)C(=O)Nc1cnc2ccccc2c1
Pseudomonas aeruginosa [7]
  MIC: 4 µg/mL
Pseudomonas aeruginosa [8]
  MIC: 0.5 µg/mL
Pseudomonas aeruginosa [9]
  MIC: 0.015 µg/mL
Pseudomonas aeruginosa [10]
  MIC: 4 µg/mL
Pseudomonas aeruginosa [11]
  MIC: 0.06 µg/mL
Pseudomonas aeruginosa [5]
  MPC: 10 µg/mL

## NCCC[C@@H](N)C(=O)N[C@@H](CCc1ccccc1)C(=O)Nc1cnc2ccccc2c1
Pseudomonas aeruginosa [7]
  MIC: 1 µg/mL
[1]
  remaining at 10 min: 100%
Pseudomonas aeruginosa [16]
  MPC: 10 µg/mL
Pseudomonas aeruginosa [2]
  MIC: > 512 µg/mL
Pseudomonas aeruginosa [8]
  MIC: 0.125 µg/mL
Pseudomonas aeruginosa [9]
  MIC: 0.015 µg/mL
[3]
  remaining at 0.05 h: 98%
Pseudomonas aeruginosa [10]
  MIC: 4 µg/mL
[4]
  remaining at 5 min: 98%
[13]
  remaining at 2 h: 95%
Pseudomonas aeruginosa [11]
  MIC: 0.03 µg/mL
Pseudomonas aeruginosa [5]
  MPC: 10 µg/mL
[6]
  remaining at 1 min: 100%

## NCCC[C@H](N)C(=O)N[C@@H](Cc1ccccc1)C(=O)Nc1ccc2ccccc2c1
[1]
  remaining at 10 min: 38%
Pseudomonas aeruginosa [2]
  MIC: 512 µg/mL (≈ 1270 µM)
[3]
  remaining at 0.05 h: 87%
[4]
  remaining at 5 min: 76%
Pseudomonas aeruginosa [5]
  MPC: 10 µg/mL
[6]
  remaining at 1 min: 100%

## NCCC[C@H](N)C(=O)N[C@H](CCc1ccccc1)C(=O)Nc1cnc2ccccc2c1
Pseudomonas aeruginosa [7]
  MIC: 2 µg/mL
Pseudomonas aeruginosa [8]
  MIC: 1 µg/mL
Pseudomonas aeruginosa [9]
  MIC: 0.125 µg/mL
Pseudomonas aeruginosa [10]
  MIC: 4 µg/mL
Pseudomonas aeruginosa [11]
  MIC: 0.5 µg/mL
Pseudomonas aeruginosa [5]
  MPC: 20 µg/mL
